Test results as given in ChEMBL document CHEMBL1151799, “Trace amine-associated receptor 1 (TAAR1) is activated by amiodarone metabolites” (Bioorg Med Chem Lett, 2008).
Activity calls are given as the source filed them. The calls are words filed in the database; no cut-off is given here.

target: Trace amine-associated receptor 1 (Rattus norvegicus) (UniProt Q923Y9); experiment: Antagonist activity at rat TAAR1 expressed in HEK293 cells assessed as intracellular cAMP level at 10 uM after 1 hr; assay type: functional, cell-based
Sequence (Q923Y9 whole entry, the tested form may be a part): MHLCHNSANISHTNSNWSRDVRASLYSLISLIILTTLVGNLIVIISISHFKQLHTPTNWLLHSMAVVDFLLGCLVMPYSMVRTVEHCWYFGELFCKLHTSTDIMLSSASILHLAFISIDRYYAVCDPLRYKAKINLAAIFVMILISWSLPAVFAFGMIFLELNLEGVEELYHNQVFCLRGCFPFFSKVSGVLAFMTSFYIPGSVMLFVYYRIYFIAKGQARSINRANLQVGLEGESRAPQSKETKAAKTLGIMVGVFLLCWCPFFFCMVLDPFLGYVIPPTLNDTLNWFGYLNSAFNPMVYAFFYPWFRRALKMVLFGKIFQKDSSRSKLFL
Summary of the method: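 Stably rTAAR1-transfected HEK293 cells were harvested in Krebs-Ringer-Hepes buffer and incubated in it with 133 µM IBMX, 1 h at 37 °C. Test compound at 10 µM was given in competition with the agonist T1AM at 33 nM. Intracellular cAMP was read. At least three separate experiments, each in triplicate.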

Activity | SMILES
inactive | CCCCc1oc2ccccc2c1C(=O)c1ccc(OCCN(CC)CC)cc1
inactive | CCCCc1oc2ccccc2c1C(=O)c1ccc(OCCNCC)c(I)c1
inactive | CCCCc1oc2ccccc2c1C(=O)c1cc(I)c(OCCNCC)c(I)c1
inactive | CCCCc1oc2ccccc2c1C(=O)c1ccc(OCCN(CC)CC)c(I)c1

target: Trace amine-associated receptor 1 (Rattus norvegicus, UniProt Q923Y9); experiment: Agonist activity at rat TAAR1 expressed in HEK293 cells assessed as intracellular cAMP level; assay type: functional, cell-based
Sequence (Q923Y9 whole entry): as the sequence (Q923Y9 whole entry, the tested form may be a part) above
Summary of the method: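 HEK293 cells stably transfected with rat TAAR1, with empty pcDNA3 vector cells as control, were harvested in Krebs-Ringer-Hepes buffer. They were incubated in the same buffer with 133 µM IBMX plus test compound, 10 µM forskolin or DMSO vehicle for 1 h at 37 °C. Results are mean ± SEM of at least three separate experiments, each run in triplicate.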

SMILES | EC50 [µM]
CCCCc1oc2ccccc2c1C(=O)c1cc(I)c(OCCN)c(I)c1 | 1

target: Trace amine-associated receptor 1 (Rattus norvegicus) (UniProt Q923Y9); experiment: Agonist activity at rat TAAR1 expressed in HEK293 cells assessed as intracellular cAMP level at <=10 uM after 1 hr; assay type: functional, cell-based
Summary of the method: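 HEK293 cells stably transfected with rTAAR1 (empty pcDNA3 vector cells as control) were harvested in Krebs-Ringer-Hepes buffer (KRH), then incubated in KRH with 133 µM IBMX plus test compound, forskolin (10 µM) or vehicle (DMSO) for 1 h at 37 °C. Intracellular cAMP was read. Tested at 10 µM or below. At least three separate experiments, each in triplicate.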

Activity | SMILES
Active | CCCCc1oc2ccccc2c1C(=O)c1ccc(OCCN)c(I)c1
Active | CCCCc1oc2ccccc2c1C(=O)c1ccc(OCCN)cc1
Active | CCCCc1oc2ccccc2c1C(=O)c1ccc(OCCNCC)cc1

SMILES | Activity
CCCCc1oc2ccccc2c1C(=O)c1cc(I)c(OCCN)c(I)c1 | Active
